Source: ChEMBL document CHEMBL5653632, “PRMT5 inhibition disrupts splicing and stemness in glioblastoma” (Nat Commun, 2021)
Active and inactive are the calls of the source. The calls are words filed in the database; no cut-off is given here.

Key:
[1] = tested on: G561; assay: Inhibition of colony formation in human G561 cells assessed as reduction in sphere forming capacity at 1 uM incubated for 14 days by limiting dilution assay; assay type: functional, cell-based; settings: time 14.0 day
How it was run: (§1)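 Each GSC line was seeded on non-adherent 96-well plates in 1:2 serial dilutions from 2000 to 4 cells per well, six replicates per dilution, in adherent-culture medium. Treatment was 1 µM, with SGC2096 and DMSO as controls, added on day 1 and replenished weekly. Wells were scored for spheres at 1 and 2 weeks, and sphere frequency was estimated by ELDA (single-hit model). n = 3.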

[2] = target: Protein arginine N-methyltransferase 5 (Homo sapiens) (UniProt O14744); assay: Inhibition of PRMT5 in human G549 cells assessed as reduction in SDMA level at 1 uM after 7 days by Western blot analysis; assay type: cell-based; settings: time 7.0 day
Protein arginine N-methyltransferase 5 (Homo sapiens), sequence (O14744 whole entry): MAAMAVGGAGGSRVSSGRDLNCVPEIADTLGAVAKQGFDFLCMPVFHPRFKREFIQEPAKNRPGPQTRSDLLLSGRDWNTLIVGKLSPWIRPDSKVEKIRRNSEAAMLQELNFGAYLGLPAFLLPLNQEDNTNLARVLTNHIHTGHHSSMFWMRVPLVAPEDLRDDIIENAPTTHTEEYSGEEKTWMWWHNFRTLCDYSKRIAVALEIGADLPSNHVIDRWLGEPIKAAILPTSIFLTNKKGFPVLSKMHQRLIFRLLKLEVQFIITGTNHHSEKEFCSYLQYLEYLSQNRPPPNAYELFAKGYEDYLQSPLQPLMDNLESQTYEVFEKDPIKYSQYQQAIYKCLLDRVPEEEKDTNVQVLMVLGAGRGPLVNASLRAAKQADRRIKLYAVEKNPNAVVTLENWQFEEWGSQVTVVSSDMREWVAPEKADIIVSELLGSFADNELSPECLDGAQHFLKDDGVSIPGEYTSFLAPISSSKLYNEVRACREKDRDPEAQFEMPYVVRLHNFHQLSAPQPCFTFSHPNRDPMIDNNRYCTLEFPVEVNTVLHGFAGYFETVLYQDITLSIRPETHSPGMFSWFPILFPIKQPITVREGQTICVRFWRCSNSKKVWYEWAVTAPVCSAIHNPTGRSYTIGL

[3] = Antiproliferative activity against human BT143 cells incubated for 9 to 12 days by IncuCyte zoom live-cell imaging analysis; assay type: functional, cell-based
[4] = Antiproliferative activity against human G702 cells incubated for 9 to 12 days by IncuCyte zoom live-cell imaging analysis; assay type: functional, cell-based
How it was run: (§2)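 Adherent culture on poly-L-ornithine/laminin in serum-free NS-A medium with EGF and bFGF (10 ng/mL each) and heparin. Nine concentrations (3 nM–30 µM), three technical replicates per dose, DMSO control, medium and drug refreshed every 5 days, run until DMSO wells were confluent (9–20 days). Confluence was imaged live and normalized to DMSO. Curves were taken at the 95th percentile of time to DMSO confluence, and AAC was calculated.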

[5] = target: Protein arginine N-methyltransferase 5 (Homo sapiens) (UniProt O14744); assay: Inhibition of PRMT5 in human G729 cells assessed as reduction in SDMA level at 1 uM after 7 days by Western blot analysis; assay type: cell-based; settings: time 7.0 day
[6] = Antiproliferative activity against human HF5205 cells incubated for 9 to 12 days by IncuCyte zoom live-cell imaging analysis; assay type: functional, cell-based; how it was run: as §2
[7] = tested on: G411; assay: Induction of apoptosis in human G411 cells at 1 uM after 5 days by Annexin-V staining based IncuCyte live cell imaging analysis; assay type: functional; settings: time 5.0 day
[8] = Antiproliferative activity against human G876 cells incubated for 9 to 12 days by IncuCyte zoom live-cell imaging analysis; assay type: functional, cell-based; how it was run: as §2
[9] = target: Protein arginine N-methyltransferase 5 (Homo sapiens) (UniProt O14744); assay: Inhibition of PRMT5 in human G411 cells assessed as reduction in SDMA level at 1 uM after 5 days by Western blot analysis; assay type: cell-based; settings: time 5.0 day
How it was run: (§3)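 Symmetric dimethylarginine on SmB/B' was measured by western blot with IRDye secondary antibodies and infrared imaging.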

[10] = target: Protein arginine N-methyltransferase 5 (Homo sapiens) (UniProt O14744); assay: Inhibition of PRMT5 in HFNS cells assessed as reduction in SDMA level at 1 uM after 5 days by Western blot analysis; assay type: cell-based; settings: time 5.0 day
[11] = Antiproliferative activity against human G861 cells incubated for 9 to 12 days by IncuCyte zoom live-cell imaging analysis; assay type: functional, cell-based; how it was run: as §2
[12] = tested on: G411; assay: Induction of senescence in human G411 cells at 1 uM after 5 days by SA-beta-galactosidase based assay; assay type: functional, cell-based; settings: time 5.0 day
How it was run: (§4)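 GSCs were treated at 1 µM for 5 days, with SGC2096 and DMSO as controls and n = 3. Cells were fixed in 4% paraformaldehyde for 5 min at RT, stained overnight with SA-β-gal solution, and counterstained with nuclear fast red. Blue cells were counted as a fraction of total cells.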

[13] = target: Protein arginine N-methyltransferase 5 (Homo sapiens) (UniProt O14744); assay: Inhibition of PRMT5 in human G797 cells assessed as reduction in SDMA level at 1 uM after 7 days by Western blot analysis; assay type: cell-based; settings: time 7.0 day
[14] = tested on: G411; assay: Antiproliferative activity against human G411 cells incubated for 9 to 12 days by IncuCyte zoom live-cell imaging analysis; assay type: functional, cell-based; how it was run: as §2
[15] = Antiproliferative activity against human G477 cells incubated for 9 to 12 days by IncuCyte zoom live-cell imaging analysis; assay type: functional, cell-based; how it was run: as §2
[16] = Antiproliferative activity against human G851 cells incubated for 9 to 12 days by IncuCyte zoom live-cell imaging analysis; assay type: functional, cell-based; how it was run: as §2
[17] = tested on: G729; assay: Induction of senescence in human G729 cells at 1 uM after 5 days by SA-beta-galactosidase based assay; assay type: functional, cell-based; settings: time 5.0 day; how it was run: as §4
[18] = Antiproliferative activity against human BT147 cells incubated for 9 to 12 days by IncuCyte zoom live-cell imaging analysis; assay type: functional, cell-based
[19] = Antiproliferative activity against human G800 cells incubated for 9 to 12 days by IncuCyte zoom live-cell imaging analysis; assay type: functional, cell-based; how it was run: as §2
[20] = Antiproliferative activity against human G583 cells incubated for 9 to 12 days by IncuCyte zoom live-cell imaging analysis; assay type: functional, cell-based; how it was run: as §2
[21] = Antiproliferative activity against human G895 cells incubated for 9 to 12 days by IncuCyte zoom live-cell imaging analysis; assay type: functional, cell-based; how it was run: as §2
[22] = target: Protein arginine N-methyltransferase 5 (Homo sapiens) (UniProt O14744); assay: Inhibition of PRMT5 in human G561 cells assessed as reduction in SDMA level at 1 uM after 5 days by Western blot analysis; assay type: cell-based; settings: time 5.0 day; how it was run: as §3
[23] = Antiproliferative activity against human G626 cells incubated for 9 to 12 days by IncuCyte zoom live-cell imaging analysis; assay type: functional, cell-based; how it was run: as §2
[24] = tested on: G583; assay: Inhibition of colony formation in human G583 cells assessed as reduction in sphere forming capacity at 1 uM incubated for 14 days by limiting dilution assay; assay type: functional, cell-based; settings: time 14.0 day; how it was run: as §1
[25] = tested on: G583; assay: Induction of apoptosis in human G583 cells at 1 uM after 5 days by Annexin-V staining based IncuCyte live cell imaging analysis; assay type: functional; settings: time 5.0 day
[26] = Antiproliferative activity against human G566 cells incubated for 9 to 12 days by IncuCyte zoom live-cell imaging analysis; assay type: functional, cell-based; how it was run: as §2
[27] = Antiproliferative activity against human G523 cells incubated for 9 to 12 days by IncuCyte zoom live-cell imaging analysis; assay type: functional, cell-based; how it was run: as §2
[28] = tested on: G583; assay: Induction of senescence in human G583 cells at 1 uM after 5 days by SA-beta-galactosidase based assay; assay type: functional, cell-based; settings: time 5.0 day; how it was run: as §4
[29] = Antiproliferative activity against human G561 cells incubated for 9 to 12 days by IncuCyte zoom live-cell imaging analysis; assay type: functional, cell-based; how it was run: as §2
[30] = Antiproliferative activity against human HF7450 cells incubated for 9 to 12 days by IncuCyte zoom live-cell imaging analysis; assay type: functional, cell-based; how it was run: as §2
[31] = tested on: G411; assay: Antiproliferative activity against human G411 cells at 1 uM incubated for 9 to 12 days by IncuCyte zoom live-cell imaging analysis; assay type: functional, cell-based; settings: time 9-12 day
How it was run: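 Adherent GSCs were cultured in serum-free medium with EGF and bFGF on poly-L-ornithine/laminin and plated in triplicate in 96-well plates. They were treated at 1 µM, with 1 µM SGC2096 or 0.05% DMSO as controls, for 9–12 days or until DMSO wells were confluent. Medium with drug was refreshed every 5 days. IncuCyte confluence was imaged every 8 h and normalized to each well's initial confluence.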

[32] = Antiproliferative activity against human G799 cells incubated for 9 to 12 days by IncuCyte zoom live-cell imaging analysis; assay type: functional, cell-based; how it was run: as §2
[33] = Antiproliferative activity against human HF6562 cells incubated for 9 to 12 days by IncuCyte zoom live-cell imaging analysis; assay type: functional, cell-based; how it was run: as §2
[34] = Antiproliferative activity against human G837 cells incubated for 9 to 12 days by IncuCyte zoom live-cell imaging analysis; assay type: functional, cell-based; how it was run: as §2
[35] = Antiproliferative activity against human G564 cells incubated for 9 to 12 days by IncuCyte zoom live-cell imaging analysis; assay type: functional, cell-based; how it was run: as §2
[36] = tested on: G411; assay: Inhibition of colony formation in human G411 cells assessed as reduction in sphere forming capacity at 1 uM incubated for 14 days by limiting dilution assay; assay type: functional, cell-based; settings: time 14.0 day; how it was run: as §1
[37] = tested on: G729; assay: Induction of apoptosis in human G729 cells at 1 uM after 5 days by Annexin-V staining based IncuCyte live cell imaging analysis; assay type: functional; settings: time 5.0 day
[38] = Antiproliferative activity against human BT069 cells incubated for 9 to 12 days by IncuCyte zoom live-cell imaging analysis; assay type: functional, cell-based

Compound | inhibition [1] | inhibition [2] | IC50 [3] [nM] | IC50 [4] [nM] | inhibition [5] | EC50 [6] [nM] | Activity [7] | IC50 [8] [nM] | inhibition [9] | inhibition [10] | IC50 [11] [nM] | Activity [12] | inhibition [13] | EC50 [14] [nM] | EC50 [15] [nM] | IC50 [16] [nM] | Activity [17] | IC50 [18] [nM] | IC50 [19] [nM] | EC50 [20] [nM] | also measured
O=C(NC[C@H](O)CN1CCc2ccccc2C1)c1ccnc(NC2CCC2)c1 | Active | Active | 600 | 1620 | Active | 7 | Active | 2450 | Active | Active | 1280 | Active | Active | 100 | 3180 | 570 | Active | 170 | 16400 | 440 | IC50 [21]: 640 nM; inhibition [22]: Active; EC50 [23]: 480 nM; inhibition [24]: Active; Activity [25]: Active; IC50 [26]: 2050 nM; IC50 [27]: 830 nM; Activity [28]: Active; EC50 [29]: 1000 nM; EC50 [30]: 155 nM; Activity [31]: Active; IC50 [32]: 680 nM; EC50 [33]: 63 nM; IC50 [34]: 5010 nM; IC50 [35]: 230 nM; inhibition [36]: Active; Activity [37]: Active; IC50 [38]: 690 nM
Nc1ncnc2c1ccn2[C@@H]1O[C@H]([C@H](O)c2ccccc2)[C@@H](O)[C@H]1O | Active | Active | 160 | 20 | Active | 9 | Active | 30 | Active | Active | 40 | Active | Active | 19 | 40 | 10 | Active | 10 | 120 | 15 | IC50 [21]: 100 nM; inhibition [22]: Active; EC50 [23]: 10 nM; inhibition [24]: Active; Activity [25]: Active; IC50 [26]: 30 nM; IC50 [27]: 10 nM; Activity [28]: Active; EC50 [29]: 10 nM; EC50 [30]: 3 nM; Activity [31]: Active; IC50 [32]: 20 nM; EC50 [33]: 0.66 nM; IC50 [34]: 40 nM; IC50 [35]: 30 nM; inhibition [36]: Active; Activity [37]: Active; IC50 [38]: 30 nM
